One experiment deals with Cryptococcus neoformans. In words: Antifungal activity against Cryptococcus neoformans var. grubii H99 ATCC 208821 assessed as fungal growth inhibition at 32 ug/ml measured after 3 days by resazurine dye based assay. Format: functional, organism-based. The settings on record: dose 32.0 µg/ml, time 3.0 day. The gist of the method: (§1)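 Screened through CO-ADD at 32 µg/mL against a panel of five bacteria and two fungi. Run in duplicate (n=2) on different plates. Activity was called when inhibition exceeded 80% with a Z-score above 2.5 in either replicate.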
For orientation: The colour change of resazurin is a common sign of viable cells or microbes.

The test system of another experiment is Escherichia coli. Briefly: Antibacterial activity against Escherichia coli ATCC 25922 assessed as bacterial growth inhibition at 32 ug/ml measured after 18 hrs by resazurine dye based assay. Format: functional, organism-based. To be noted: dose 32.0 µg/ml. The gist of the method:
as §1

Experiment [1] relates to Haemonchus contortus. Briefly: Anthelmintic activity against third stage larvae of Haemonchus contortus assessed as inhibition of xL3 larval motility at 20 uM measured after 72 hrs. Format: functional, organism-based. The gist of the method: (§2)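 Exsheathed third-stage larvae (xL3s) of Haemonchus contortus, screened at 20 µM in 96-well plates holding 300 xL3s per well; testing was done at the University of Melbourne.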

The subject of another experiment is Candida albicans. Briefly: Antifungal activity against Candida albicans ATCC 90028 assessed as fungal growth inhibition at 32 ug/ml measured after 3 days by resazurine dye based assay relative to control. In kind it is functional. To be noted: ATCC 90028, 72 h, time 3 day. The gist of the method:
as §1

For experiment [2], the system named is Haemonchus contortus. Briefly: Anthelmintic activity against third stage larvae of Haemonchus contortus assessed as inhibition of larval development at 20 uM measured after 7 days by microscopic analysis. In kind it is functional, organism-based. To be noted: time 7.0 day. The gist of the method:
as §2

A further experiment deals with Staphylococcus aureus. In words: Antibacterial activity against Staphylococcus aureus MRSA ATCC 43300 assessed as bacterial growth inhibition at 32 ug/ml measured after 18 hrs by resazurine dye based assay relative to control. In kind it is functional. The gist of the method: as §1

Active and inactive are the calls of the source. The rule behind the calls is not given here.

Regarding `CC(=O)OC[C@@H]1O[C@H](Oc2c(OC(C)=O)cc3c4c(ccc(-c5ccccc5)c24)C(=O)OC3)[C@@H](OC(C)=O)[C@H](OC(C)=O)[C@H]1OC(C)=O`, the result in the experiment on Cryptococcus neoformans and with Escherichia coli was inactive.

In the case of `O=c1c(O[C@@H]2O[C@H](CO[C@@H]3O[C@H](CO)[C@@H](O)[C@H](O)[C@H]3O)[C@@H](O)[C@H](O)[C@H]2O)c(-c2ccc(O)c(O)c2)oc2cc(O)cc(O)c12`, the result in the experiment on Cryptococcus neoformans and in the experiment on Escherichia coli was inactive.

What is called inhibition is the relative decrease from the control value, in per cent. On to `O=C1C=Cc2cc(O[C@@H]3O[C@H](CO)[C@@H](O)[C@H](O)[C@H]3O)cc3c(-c4ccc(O)cc4)ccc1c23`, for which the result in the experiment with Cryptococcus neoformans, in the experiment on Haemonchus contortus [1], in the experiment with Escherichia coli and in the experiment with Haemonchus contortus [2] was inactive. In the experiment with Candida albicans, the inhibition at 32 µg/mL was found to be 29.6%.

Consider `O=C1C(O)=Cc2cc(O[C@@H]3O[C@H](CO[C@@H]4O[C@H](CO)[C@@H](O)[C@H](O)[C@H]4O)[C@@H](O)[C@H](O)[C@H]3O)cc3c(-c4ccc(O)c(O)c4)ccc1c23`, for which the outcome in the experiment with Cryptococcus neoformans, in the experiment with Haemonchus contortus [1], with Escherichia coli and in the experiment with Haemonchus contortus [2] was inactive.

Regarding `COC(=O)c1ccc(-c2ccccc2)c2c1C(=O)C=C(OC)C2=O`, the outcome in the experiment with Cryptococcus neoformans and in the experiment with Escherichia coli was inactive.

On to `COC1=Cc2cc(OC)c(O[C@@H]3O[C@H](CO)[C@@H](O)[C@H](O)[C@H]3O[C@@H]3O[C@H](COC(=O)/C=C/c4ccc(O)c(O)c4)[C@@H](O)[C@H](O)[C@H]3O)c3c(-c4ccccc4)ccc(c23)C1=O`, for which the result with Cryptococcus neoformans, with Haemonchus contortus [1], in the experiment on Escherichia coli and with Haemonchus contortus [2] was inactive.

For `O=C1OCc2cc(O)c(O[C@@H]3O[C@H](CO)[C@@H](O)[C@H](O)[C@H]3O)c3c(-c4ccccc4)ccc1c23`, the outcome in the experiment on Cryptococcus neoformans, in the experiment with Haemonchus contortus [1], in the experiment with Escherichia coli and in the experiment on Haemonchus contortus [2] was inactive.

Take `O=C1OC(C(=O)O)c2cc(O)c(O[C@H]3O[C@@H](CO)[C@H](O)[C@@H](O)[C@@H]3O)c3c(-c4ccccc4)ccc1c23` (mixture of isomers): the outcome with Cryptococcus neoformans and with Escherichia coli was inactive.

As for `COc1cc2ccc(=O)c3cc(O[C@@H]4O[C@H](CO)[C@@H](O)[C@H](O)[C@H]4O)c4c5ccccc5oc1c4c23`, the result in the experiment on Cryptococcus neoformans and in the experiment on Escherichia coli was inactive. Also, the inhibition at 32 µg/mL with Staphylococcus aureus was 8.1%.

Take `O=C1C=Cc2cc(O)c(O[C@@H]3O[C@H](CO)[C@@H](O)[C@H](O)[C@H]3O)c3cc(-c4ccccc4O)cc1c23`: the result in the experiment with Cryptococcus neoformans, with Haemonchus contortus [1], with Escherichia coli and in the experiment on Haemonchus contortus [2] was inactive. For the same molecule, the inhibition at 32 µg/mL in the experiment with Candida albicans came out at 38.7%.

For the molecule `O=c1c(O[C@@H]2O[C@H](CO)[C@@H](O)[C@H](O)[C@H]2O)c(-c2ccc(O)c(O)c2)oc2cc(O)cc(O)c12`, the outcome in the experiment on Cryptococcus neoformans and with Escherichia coli was inactive.

With `O=C1C(O)=Cc2ccc(O[C@@H]3O[C@H](CO)[C@@H](O)[C@H](O)[C@H]3O)c3cc(-c4ccccc4O)cc1c23`, the result in the experiment on Cryptococcus neoformans, in the experiment on Haemonchus contortus [1], in the experiment on Escherichia coli and with Haemonchus contortus [2] was inactive.

As for `COc1cc2ccc(=O)c3ccc4c5ccccc5oc1c4c23`, the result in the experiment with Cryptococcus neoformans and in the experiment on Escherichia coli was inactive. Also, the inhibition at 32 µg/mL with Staphylococcus aureus was found to be 58.4%.

For `O=C1OC(O)c2cc(O)c(O[C@@H]3O[C@H](CO)[C@@H](O)[C@H](O)[C@H]3O)c3c(-c4ccccc4)ccc1c23` (mixture of isomers), the outcome in the experiment with Cryptococcus neoformans, in the experiment with Haemonchus contortus [1], in the experiment on Escherichia coli and in the experiment with Haemonchus contortus [2] was inactive.

Source of the values: ChEMBL document CHEMBL4840361, “Phytochemical Profiling and Biological Testing of the Constituents of the Australian Plant Haemodorum brevisepalum” (2021).
